# From PubChem
# MC4R antagonist: human MC4R antagonism in cAMP assay; P32245; MC4R-expressing cells, MTII-stimulated cAMP, LANCE TR-FRET; inhibition, % at 6.5 µM; 0.48% of 360,000 active; AID 540295;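 active = inhibition above its plate's cutoff, the mean of tested wells on that plate plus 3 SD, cut at about 29% in these data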;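 also: 0% = Melanotan II alone and 100% = Melanotan II plus saturating MCL0020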
# Target sequence (P32245 whole entry, looked up): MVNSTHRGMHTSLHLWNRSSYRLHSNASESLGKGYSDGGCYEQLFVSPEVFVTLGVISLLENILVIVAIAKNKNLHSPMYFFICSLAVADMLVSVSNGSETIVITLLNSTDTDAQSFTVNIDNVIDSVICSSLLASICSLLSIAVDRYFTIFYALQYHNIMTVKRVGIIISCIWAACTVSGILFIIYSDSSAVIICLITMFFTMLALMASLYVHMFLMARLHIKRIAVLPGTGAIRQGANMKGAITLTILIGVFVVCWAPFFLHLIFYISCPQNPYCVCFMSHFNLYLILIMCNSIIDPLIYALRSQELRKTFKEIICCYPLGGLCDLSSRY
#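 Material: U2OS-MC4R stable cell line | Reagent: Melanotan II challenge after compound preincubation | Doses: One concentration, 6.5 µM nominal | Incubation: 30-min compound preincubation, 1-h Melanotan II challenge, 1-h detection, room temperature | Signal: TR-FRET cAMP assay | Replicates: One well per compound, no replicates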
# ATG4B inhibitor: ATG4B (human) cysteine protease inhibition | Q9Y4P1 | ATG4B cleavage of LC3-PLA2, NBD-HPC fluorescence, 1 h | inhibition, % at 8.33 µM | 0.51% of 340,000 active; in the data active = inhibition above about 40%
# MC4R ag barr: human MC4R agonism via beta-arrestin; P32245; activation, % at 8.9 µM; U2OS MC4R beta-arrestin complementation, luminescence; percent of melanotan II response, DMSO zero; 0.98% of 360,000 active; AID 540308;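 active = activation above a per-plate cutoff, the mean activation of sample wells on that plate plus 3 SD, cut at about 8% in these data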
# MPTP inh: blocks calcium-induced mitochondrial swelling; isolated mouse mitochondria, Ca2+ swelling absorbance, 30 min; AID 602449; inhibition, % at 10 µM; 1.4% of 360,000 active;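 active = inhibition of 50% or more, scaled per plate between neutral and stimulator controls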;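 also: 0% = DMSO wells given calcium and 100% = 1 mM EGTA wells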
# SMARCA2 act: increases SMARCA2 function in MMTV reporter cells | MG213 cells, MMTV-luciferase reporter, dexamethasone, overnight | activation, % at 9.1 µM | 1% of 370,000 active; in the data active = activation above about 7.8%;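 also: 0% = vehicle wells and 100% = reference activator wells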
# Rh123 counter: membrane potential counter-screen of mitochondrial pore inhibitors; inhibition, % at 10 µM; 78% of 5,000 active; shares compounds with MPTP inh; AID 624504; isolated mitochondria, Rhodamine 123 fluorescence; in the data active = inhibition above about 22%;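 also: 0% = DMSO vehicle and 100% = positive control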
# MPTP swell DR: MPTP inhibition, dose response swelling confirmation; isolated mitochondria swelling, absorbance; shares compounds with MPTP inh; IC50, µM; 58% of 780 active; in the data active = IC50 below about 20 µM
# MPTP counter DR: counter-screen for mitochondrial permeability transition pore inhibitors, dose response; shares compounds with MPTP inh; isolated mitochondria counterscreen, fluorescence read-out; IC50, µM; 49% of 780 active; AID 651564; in the data active = IC50 below about 80 µM
# SMARCA2 conf: SMARCA2 activation, confirmation screen | shares compounds with SMARCA2 act | MG213 cells, MMTV-luciferase with dexamethasone, luminescence, overnight; MG213 cells expressing E1A, Rb sequestered; DMSO wells 0%, reference activator 100% | activation, % at 9.1 µM | 30% of 3,500 active | AID 652260;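 active = activation above its plate's cutoff, the mean activation of tested wells plus 3 SD, cut at about 7.9% in these data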
# GAL4-VP16 Luc: counter-screen for SMARCA2 activators: GAL4-VP16 luciferase reporter activation; shares compounds with SMARCA2 act; HEK293 GAL4-VP16 pG5luc reporter, luciferase luminescence; scaled: DMSO wells 0%, SAHA wells 100%; activation, % at 9.1 µM; 41% of 3,500 active;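 active = activation above the solvent-only control well mean plus 3 SD, averaged across control plates, cut at about 5.2% in these data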
# Active calls of the source: *; · = no result given. A selection: hits, their analogues and other compounds. The true share with any hit is near 4.1%.
SMILES,MC4R antagonist,ATG4B inhibitor,MC4R ag barr,MPTP inh,SMARCA2 act,SMARCA2 conf,GAL4-VP16 Luc,others
O=C(NCCN1CCC2(CC1)C(=O)NCN2c1ccccc1)c1ccc(Cl)cc1,·,·,·,·,6,·,·,
C=C1[C@@H](C)C2[C@H](Cc3ccccc3)NC(=O)[C@]23[C@H](OC(C)=O)/C=C/[C@@](C)(O)C(=O)[C@@H](C)C/C=C/[C@H]3[C@@H]1O (stereo partly drawn),·,·,·,·,6,·,·,
C=C1C(C)C2C(Cc3ccccc3)NC(=O)C23C(OC(C)=O)C=CC(C)(O)CC(C)CC=CC3C1O (stereo not drawn),-11,-7,-1,0,14*,14*,5,
COc1cccc(-c2ccc3c(c2)C2c4cnnn4-c4ccccc4C(=O)N2CC3)c1 (stereo not drawn),·,·,·,·,0,·,·,
COC(=O)C1=C[C@H]([C@@H](C)[C@H](OC)c2ccccc2Br)[C@@H]2[C@H]1c1ccccc1N2C,·,·,·,·,-5,·,·,
CN1CCN(c2ccc3c(c2)S(=O)(=O)c2ccccc2C3=O)CC1,-3,-13,-1,1,8.6*,8.2*,8.8*,
Brc1ccc2c(c1)-n1nncc1CNC2,·,·,·,·,2,·,·,
CC(Cc1ccccc1)/[N+]([O-])=C\c1ccc(C(F)(F)F)cc1 (stereo not drawn),10,-1,-1,0,9.2*,11*,6.3*,
Nc1c(C(=O)NCc2ccco2)c2nc3ccccc3nc2n1CCN1CCCCC1,6,-9,-3,0,8.8*,4,-1,
N#Cc1cn(C2OC(CO)C(O)C2O)c2ncnc(N)c12 (stereo not drawn),7,0,1,-3,8.5*,17*,-4,
S=P1(Oc2ccccc2)Nc2ccccc2N1,13,7,0,-1,12*,5,3,
Cc1ccc(/C=C2\C(=O)NC(=O)N(CCc3ccc(F)cc3)C2=O)o1,-6,-9,1,5,1,·,·,
O=C1NC(=O)C(=Cc2ccc(Sc3ccccc3)o2)C(=O)N1,2,5,-3,24,-4,·,·,
Cc1ccc(OC(=O)N(C)C[C@H]2OCc3cnnn3CCCC(=O)N([C@@H](C)CO)C[C@@H]2C)cc1,·,·,·,·,0,·,·,
COc1ccc(/C=N\N=C(N)N)cc1,14,-10,-1,0,-4,·,·,
CNC(C)Cc1ccccc1 (stereo not drawn),10,-3,-1,0,2,·,·,
CN(Cc1cccc(-c2ccncc2)c1)C(=O)Oc1ccccc1Cc1ccccc1,·,·,·,90*,·,·,·,Rh123 counter=114*
CC1=CC2OC3CC4OC(=O)C=CC=CC(=O)OCCC(C)C(O)C(=O)OCC2(CC1)C4(C)C31CO1 (stereo not drawn),37*,-11,8.9*,-1,-11,·,·,
O=[N+]([O-])c1ccc(N(CCO)CCO)c2c1no[n+]2[O-],7,·,-5,21,15*,13*,1,
CCC(C)/C=C(C)/C=C/C1=CC2=C(Cl)C(=O)C(C)(OC(C)=O)C(=O)C2=CO1 (stereo not drawn),18,4,-1,2,·,·,·,
C=CCNC(=S)Nc1ccc(OC(=O)Nc2ccc(Cl)c(Cl)c2)cc1,-2,9,0,16,-1,·,·,
Cc1c(OC(=O)N(C)C)ccc2c1O/C(=C\c1ccco1)C2=O,-4,-9,-2,5,8.2*,4,5.9*,
N#Cc1c(Br)n(C2OC(CO)C(O)C2O)c2ncnc(N)c12 (stereo not drawn),-3,-7,-3,-2,63*,52*,-1,
CN1CCN(c2ccc([N+](=O)[O-])c3no[n+]([O-])c23)CC1,-13,12,1,15,-8,·,·,
CS(=O)(=O)c1ccc(C2=C(CNC(=O)c3cccnc3)[C@H]3CC[C@@H](C2)N3Cc2ccccc2)cc1,0,·,-1,1,13*,-3,0,
SMILES,MC4R antagonist,ATG4B inhibitor,MC4R ag barr,MPTP inh,SMARCA2 act,SMARCA2 conf,GAL4-VP16 Luc,others
O=C(Nc1ccc(Cl)c(Cl)c1)c1ccco1,4,5,0,0,8.2*,3,9.2*,
COc1ccc(N2C(=O)/C(=C/c3ccc(C)o3)C(=O)NC2=S)cc1,1,4,-1,1,-1,·,·,
Cc1cccc(C(C)c2cnc[nH]2)c1C (stereo not drawn),·,·,·,·,-7,·,·,
COC(=O)C1=C(C(=O)OC)SC2(S1)C(C(=O)OC)=C(C(=O)OC)Sc1c2ssc1=O,-40,2,-5,-3,62*,-10,8.4*,
C=C1C(=O)C(C)=C2C(=O)N3Cc4[nH]c5ccccc5c4CC3(C(=O)OC)C12 (stereo not drawn),·,·,·,·,9.2*,7,3,
CC(N)Cc1c[nH]c2ccc(OCc3cccs3)cc12 (stereo not drawn),13,-3,1,82*,0,·,·,Rh123 counter=-11;MPTP swell DR=9.8*;MPTP counter DR=>80
C[C@]12CC[C@H](O)C[C@H]1CC[C@@H]1[C@@H]2CC[C@]2(C)[C@@H](C3=CC(=O)OC3)CC[C@]12O,21,1,34*,1,-12,·,·,
CN1CCN(c2cc(N3CCCCCC3)c(F)cc2[N+](=O)[O-])CC1,-1,0,0,52*,-6,·,·,Rh123 counter=-6;MPTP swell DR=13*;MPTP counter DR=>80
C=C1C(=O)OC2C1CCC(C)C1(O)C=CC(=O)C21C (stereo not drawn),14,-10,-1,-2,8.4*,15*,2,
O=C1NCN(c2ccccc2)C12CCN(C(c1ccnc3ccccc13)c1nnnn1-c1ccc3c(c1)OCCO3)CC2 (stereo not drawn),·,·,·,0,1,·,·,
Cc1cc(NC(=O)CCl)no1,2,-5,-1,2,8.9*,1,0,
O=C(CN1C(=O)[C@@H](Cc2ccc(O)cc2)N=C(c2ccccc2)c2ccccc21)NC1CCCCC1,·,·,·,·,-3,·,·,
CN(C)C(=O)Oc1ccc(OC(=O)c2ccccc2)cc1,2,8,0,-2,11*,8.2*,-1,
CC(NC(=O)OCc1ccccc1)P(=O)(Oc1ccccc1)Oc1ccccc1 (stereo not drawn),·,·,·,·,-1,·,·,
O=Cc1cn(Cc2c(F)cccc2Cl)nc1-c1ccccc1,1,23,-3,3,4,·,·,
CC(C)(C)c1ccc(CSc2cnn(C(C)(C)C)c(=O)c2Cl)cc1,15,-5,1,92*,-6,·,·,Rh123 counter=85*
O=C(NC(CCC(O)CO)P(=O)(Oc1ccccc1)Oc1ccccc1)OCc1ccccc1 (stereo not drawn),·,·,·,·,0,·,·,
CC1(O)CCC2C3CCC4=CC(=O)CCC4(C)C34OC4CC21C (stereo not drawn),-1,-7,0,2,-2,·,·,
C[C@@]12CC[C@@H](c3cc4c(cc3C1)OCO4)N2c1ccccc1,·,·,·,1,-1,·,·,
O=C(CNCc1c(F)cccc1F)N1CCC2(CC1)OCCO2,·,·,·,·,8.6*,16*,3,
CC(=O)OC1CC2OC3C=C(C)CCC3(C)C1(C)C21CO1 (stereo not drawn),1,·,0,0,-7,·,·,
